From PubChem
PHOSPHO1 inh – inhibitors of human PHOSPHO1 phosphatase; AID 1565; actives 1.1% (n = 290,000); inhibition, % at 13.3 µM; recombinant PHOSPHO1, absorbance phosphatase assay; in the data active means inhibition above about 60%
Target sequence (Q8TCT1 whole entry, looked up): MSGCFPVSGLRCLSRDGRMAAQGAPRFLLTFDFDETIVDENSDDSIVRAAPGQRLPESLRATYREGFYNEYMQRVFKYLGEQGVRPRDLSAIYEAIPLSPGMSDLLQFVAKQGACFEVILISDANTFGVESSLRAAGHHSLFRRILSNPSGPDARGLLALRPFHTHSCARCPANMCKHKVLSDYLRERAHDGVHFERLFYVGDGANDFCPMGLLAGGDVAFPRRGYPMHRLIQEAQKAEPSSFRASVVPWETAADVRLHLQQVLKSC
Tb MetRS inh – Trypanosoma brucei MetRS inhibition; purified T. brucei MetRS, ATP depletion, Kinase-Glo luminescence; inhibition, % at 11.9 µM; actives 0.4% (n = 360,000);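 active means inhibition above a per-plate cutoff of the control wells' mean inhibition plus 3 SD, cut at about 5.5% in these data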;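 further: 0% = DMSO wells median and 100% = median of wells with control inhibitor compound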
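Dosing: 11.9 µM single point; system: parasite MetRS enzyme; technique: luminescence of leftover ATP; times: 15 min enzyme-compound preincubation, 2 h reaction, 10 min detection, 25 °C; replicates: each compound tested once; read-out basis: percent inhibition relative to median high and low control wells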
APOBEC3G inh – APOBEC3G (human) deaminase inhibition; recombinant A3G, ssDNA deamination FAM/TAMRA fluorescence; actives 0.28% (n = 330,000); inhibition, % at 20 µM; AID 493012; Q9HC16;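 active means inhibition of at least 40% at 20 µM, with no more than 30% in the related APOBEC3A deaminase screen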;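 further: plate controls were DMSO wells with A3G for no effect and wells lacking A3G enzyme for full effect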
Target sequence (Q9HC16 whole entry, looked up): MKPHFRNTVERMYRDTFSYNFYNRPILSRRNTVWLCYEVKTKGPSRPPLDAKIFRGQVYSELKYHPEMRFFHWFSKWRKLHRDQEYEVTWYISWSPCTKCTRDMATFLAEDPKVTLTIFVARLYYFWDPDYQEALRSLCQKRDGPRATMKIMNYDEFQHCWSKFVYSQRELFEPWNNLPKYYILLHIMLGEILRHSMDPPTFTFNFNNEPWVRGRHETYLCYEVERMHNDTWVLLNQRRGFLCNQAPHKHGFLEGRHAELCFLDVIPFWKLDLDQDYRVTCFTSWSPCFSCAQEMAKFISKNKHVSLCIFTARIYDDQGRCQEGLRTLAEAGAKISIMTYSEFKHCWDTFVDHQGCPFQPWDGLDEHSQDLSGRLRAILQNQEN
APOBEC3A inh – blocks human APOBEC3A ssDNA deamination. recombinant A3A, FAM/TAMRA ssDNA deamination fluorescence. inhibition, % at 20 µM. actives 0.41% (n = 330,000);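 active means at least 40% inhibition at 20 µM here, with at most 30% in a related deaminase screen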;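 further: plate controls were A3A with DMSO for no effect and wells lacking A3A enzyme for full effect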
pCIP destab – p/CIP protein destabilization. Q05BA5. F442A p/CIP-EGFP cells, EGFP fluorescence, 16 h. decrease of EGFP signal, % at 10 µM. actives 0.01% (n = 290,000). AID 1984;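 active means EGFP signal decrease of at least 30% at 10 µM or well 3 SD below plate mean, unless failing retest; inactive means the rest, including hits failing retest or dose response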
TbMetRS confirm – Trypanosoma brucei MetRS inhibition confirmed | inhibition, % at 11.9 µM | shares compounds with Tb MetRS inh | actives 93% (n = 1,400) | AID 624412 | T. brucei MetRS enzyme, luminescence (ATP depletion); in the data active means inhibition above about 7%
Jurkat cytotox – kills Jurkat cells in T. brucei MetRS counterscreen; shares compounds with Tb MetRS inh; Jurkat cells viability, ATP luminescence; inhibition, % at 8.3 µM; actives 12% (n = 1,400); in the data active means inhibition above about 15%;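 further: 0% = vehicle and 100% = reference inhibitor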
Tb MetRS inh FP – orthogonal test for Trypanosoma brucei MetRS inhibitors | shares compounds with Tb MetRS inh | purified T. brucei MetRS, fluorescence polarization | inhibition, % at 11.9 µM | actives 44% (n = 1,400); in the data active means inhibition above about 17%;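 further: 0% = vehicle wells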
* marks the source's active call; other numbers are inactive results; · = no result shown. Most compounds without a hit are left out; they make up all but 1.8% or so of the library.

SMILES	PHOSPHO1 inh	Tb MetRS inh	APOBEC3G inh	APOBEC3A inh	pCIP destab	TbMetRS confirm	Jurkat cytotox	Tb MetRS inh FP
C[C@H](O)[C@@H]1CN2CCc3c([nH]c4ccccc34)[C@@H]2C[C@@H]1N(C)C(=O)Nc1cc(Cl)cc(Cl)c1	·	29*	·	·	·	58*	9	37*
COc1cc(C2C(C#N)=C(N)Oc3cc(N(C)C)ccc32)cc2c1OCO2 (stereo not given)	11	19*	-12	-5	-98	2	82*	7
Cc1cc(NC(=O)c2ccc(Cl)cc2Cl)n(CCC#N)n1	-10	6.4*	-4	-1	4	13*	5	12
CCCCn1c(SCn2nnc3ccccc3c2=O)nc2cc(S(N)(=O)=O)ccc21	35	0	-5	-3	-15	·	·	·
COc1ccc([C@H]2N[C@]3(CCCN(Cc4ccc(C(F)(F)F)cc4)C3=O)[C@H]3C(=O)N(C)C(=O)[C@@H]23)cc1	·	0	·	·	·	·	·	·
COc1cccc(C(c2c(C)[nH]n(-c3ccccc3)c2=O)c2c(C)[nH]n(-c3ccccc3)c2=O)c1OC	-19	7.7*	-6	1	-10	2	19*	0
O=C(Nc1ccc(Cl)c(Cl)c1)OCCNC(=O)c1cccc(Cl)c1	2	40*	-7	-8	-4	58*	5	35*
CCOC(=O)C1(CCOc2ccccc2)CCN(Cc2ccc(OC)cc2)CC1	·	-1	·	·	·	·	·	·
C[C@@H]1CN([C@H](C)CO)C(=O)c2cc(Br)cnc2O[C@@H]1CN(C)C(=O)Cc1ccccc1	·	0	·	·	·	·	·	·
COc1ccc(Cc2n[nH]c(=S)n2NC(=O)Nc2ccc(Cl)c(Cl)c2)cc1	-109	37*	0	-2	-3	50*	8	32*
O=C1c2ccccc2C(c2nc3ccccc3[nH]2)N1c1ccccn1 (stereo not given)	·	6.9*	·	·	·	14*	7	7
Brc1ccc(CN2CCN(Cc3c[nH]c4ccccc34)CC2)cc1	31	11*	-8	-1	1	42*	13	17*
Cc1cc(C(O)c2ncc(-c3cccc4ccccc34)[nH]2)ccc1F (stereo not given)	·	0	·	·	·	·	·	·
O=C(NCC1COc2ccccc2O1)c1ccc(-n2cncn2)c([N+](=O)[O-])c1 (stereo not given)	·	19*	-4	-1	·	58*	-2	31*
COc1ccc2c(c1)CCC(C)N2C(=O)C(=O)c1c[nH]c2ccccc12 (stereo not given)	42	12*	-5	0	-3	17*	15	10
C[C@H](CO)N1C[C@H](C)[C@H](CN(C)Cc2ccc(C(=O)O)cc2)OCc2ccccc2-c2c(n(C)c3ccccc23)C1=O	·	1	·	·	·	·	·	·
COc1cccc(/C(O)=C/c2nc3ccc(C(=O)NCCc4cccc(C)c4)cc3[nH]c2=O)c1	6	7.4*	-12	-7	-2	6.6*	15*	3
COc1ccccc1NS(=O)(=O)c1cc(NC(=O)Nc2ccccc2)ccc1N1CCCCC1	-30	6.2*	·	·	-18	11*	-1	17*
CN1C(=O)Cc2cc(S(=O)(=O)NCc3cccs3)ccc21	44	0	-4	4	2	·	·	·
CC(C)(CO)NC(=O)CCCOc1ccc(Cl)cc1Cl	-1	11*	-9	-10	-4	13*	4	7
CCCCCCNC(=O)OC12CN(C(=O)OC(C)C)N(C(=O)OC(C)C)CC1(O)CN(S(=O)(=O)c1ccc(C)cc1)C2 (stereo not given)	·	1	·	·	·	·	·	·
C[C@H](CO)N1C[C@H](C)[C@@H](CN(C)S(=O)(=O)c2ccccc2)Oc2c(NC(=O)Nc3ccccc3)cccc2C1=O	·	16*	-3	-2	·	35*	-3	10
N#CCc1ccc(-c2cccc3nccn23)cc1	·	0	·	·	·	·	·	·
Cc1ccc(C(=O)NCC(=O)OCc2nnc(-c3ccc([N+](=O)[O-])cc3)o2)cc1	·	0	·	·	·	·	·	·
Fc1ccc(F)c(CNc2ncnc3cc(Cl)ccc23)c1	20	7.3*	-6	7	-8	21*	14	10
SMILES	PHOSPHO1 inh	Tb MetRS inh	APOBEC3G inh	APOBEC3A inh	pCIP destab	TbMetRS confirm	Jurkat cytotox	Tb MetRS inh FP
C[C@H]1CN([C@@H](C)CO)C(=O)Cc2cc(NC(=O)Nc3ccccc3)ccc2O[C@H]1CN(C)Cc1ccccc1	·	9.5*	·	·	·	31*	4	20*
Clc1ccc(/C(Cc2nc3ccccc3[nH]2)=N\Nc2ccccc2)cc1	-45	8.6*	-5	-4	-16	32*	4	17*
CCN(Cc1cnn(C)c1)C(=O)c1cc(COc2ccc(F)cc2F)on1	34	0	2	7	5	·	·	·
O=C1c2ccccc2C(=O)N1Nc1ccccc1	3	0	-3	4	-15	·	·	·
Cc1ccc(C)c(C(=O)CSc2nnnn2C(C)C)c1	14	-1	-2	-3	-7	·	·	·
CS(=O)(=O)n1nc(-c2ccc(Cl)cc2)nc1SCc1ccccc1	19	6.7*	-3	2	-2	4	4	7
COc1cccc(/C=N/Nc2ccc(C(=O)O)cc2)c1O	-4	-1	-6	-2	10	·	·	·
Cc1ccc(NC(=O)/C=C/c2ccc3c(c2)OCO3)cc1S(=O)(=O)N1CCOCC1	1	1	-1	1	5	·	·	·
COc1cccc(-c2nnc3n2N=C(C(C)(C)C)CS3)c1	52	0	-2	1	-11	·	·	·
O=C(c1cnc(Cc2c[nH]c3ccccc23)c(I)c1)N1CCOCC1	·	1	·	·	·	·	·	·
CCOC(=O)N1CCC(Nc2c(Nc3ccc(F)cc3)c(=O)c2=O)CC1	8	36*	1	2	-8	77*	12	40*
O=C(NCc1cc(Cl)cc(Cl)c1)c1ccc2nc(COCCO)[nH]c2c1	·	21*	·	·	·	55*	-8	30*
CN(C)c1ccc(-c2ccnc3c2CC(C)(C(=O)Nc2cccc(Oc4ccccc4)c2)O3)cc1 (stereo not given)	·	0	·	·	·	·	·	·
CCCCc1c(-c2ccccc2OC)ncn1CCc1cccc(OC)c1	·	9.9*	·	·	·	23*	36*	1
S=c1[nH]nc(Cc2ccccc2)n1-c1ccccc1	28	-1	38	-4	-6	·	·	·
